Experimental data from ChEMBL document CHEMBL1629691, “Intrapulmonary pharmacokinetics and pharmacodynamics of micafungin in adult lung transplant patients” (Antimicrob Agents Chemother, 2010).
Numbered stars: 1 amine (or outer) side, 2 acyl side, 3 side chain; on linkers, the order of the positions; unused ones are H or OH. Bridge positions count the residues as written; N and C are the ends. Square brackets hold non-standard residues; d marks the D form. Peptide text beside a SMILES is read from it. * marks the point of attachment. hTyr(3S-OH,4S-OH,3'-OSO3H) = N[C@H](C(=O)O)[C@H](O)[C@@H](O)c1ccc(O)c(OS(=O)(=O)O)c1; Orn(4R-OH,5R-OH) = O=C([C@H](C[C@@H](O)[C@@H](O)N[*:3])N[*:1])[*:2]; Pro(3S-OH,4S-Me) = C[C@H]1CN[C@H](C(=O)O)[C@H]1O; X1 = CCCCCOc1ccc(-c2cc(-c3ccc(C(=O)*)cc3)no2)cc1; Gln(3R-OH) = NC(=O)C[C@@H](O)[C@H](N)C(=O)O; Hyp = O=C(O)[C@@H]1C[C@@H](O)CN1

Key:
[1] = Drug level in alveolar cells of lung transplant recipient invasive aspergillosis patient at 150 mg, iv QD for 4 consecutive days measured after 3 hrs post last dose by HPLC; assay type: ADME, organism-based, Pneumocyte; details: human, read-out: Drug uptake
Outline: (§1)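 150-mg IV micafungin, then bronchoscopy with BAL (20-ml saline aliquots) at the stated time after the dose. Blood was drawn in heparin at the same time. The BAL fluid was spun at 400 × g for 5 min at 4°C; supernatant and cell pellet were frozen at −80°C. Micafungin was measured by solid-phase extraction and C8 HPLC with UV detection at 271.5 nm, using anidulafungin as internal standard.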

Homo sapiens [2] = test: Hepatotoxicity in lung transplant recipient invasive aspergillosis patient assessed as serum AST level at 150 mg, iv QD for 4 consecutive days measured post last dose; assay type: toxicity, organism-based; details: in vivo
Outline: (§2)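 Serum creatinine, AST, ALT and total bilirubin were recorded from routine clinical laboratory tests before enrolment and again after BAL, at a mean of 10.7 days after infusion.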

Homo sapiens [3] = test: Hepatotoxicity in lung transplant recipient invasive aspergillosis patient assessed as serum ALT level at 150 mg, iv measured post last dose; details: in vivo
[4] = Tmax in epithelial lining fluid of lung transplant recipient invasive aspergillosis patient at 150 mg, iv QD for 4 consecutive days by HPLC; assay type: ADME, organism-based; details: human
Outline: (§3)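 150-mg IV dose; BAL at 3, 5, 8, 18 or 24 h after the dose, about 4 subjects per time group. Plasma, ELF and alveolar cell drug was measured by reversed-phase HPLC with UV detection. Values were averaged per time point. Cmax is the highest mean over the five groups; Tmax is the mean dose-to-BAL time of that group.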

[5] = Ratio of drug level in alveolar cell to plasma of lung transplant recipient invasive aspergillosis patient at 150 mg, iv QD for 4 consecutive days measured after 24 hrs post last dose; assay type: ADME, organism-based, Pneumocyte; details: human, alveolar cells / plasma
[6] = Ratio of AUC (0 to 24 hrs) in lung transplant recipient invasive aspergillosis patient epithelial lining fluid to MIC90 for Aspergillus fumigatus; assay type: functional
[7] = Drug level in alveolar cells of lung transplant recipient invasive aspergillosis patient at 150 mg, iv QD for 4 consecutive days measured after 8 hrs post last dose by HPLC; assay type: ADME, organism-based, Pneumocyte; details: human, read-out: Drug uptake; outline: as §1
[8] = Ratio of Cmax in lung transplant recipient invasive aspergillosis patient epithelial lining fluid to MIC90 for Aspergillus fumigatus; assay type: functional
[9] = Ratio of Cmax in lung transplant recipient invasive aspergillosis patient alveolar cell to MIC90 for Aspergillus fumigatus; assay type: functional, Pneumocyte
[10] = AUC (0 to 24 hrs) in lung transplant recipient invasive aspergillosis patient plasma at 150 mg, iv administered as single dose; assay type: ADME, organism-based; design: dose 150 mg, time < 24 hr, route intravenous; details: human
Outline: (§4)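 Single 150-mg IV dose in adult lung transplant recipients. Plasma, ELF (epithelial lining fluid) and alveolar cell concentrations were measured by HPLC at the time of bronchoscopy. AUC0-24 came from a population model: a linear four-compartment model fit to all compartments, with the plasma two-compartment model used for the plasma profile.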

[11] = Ratio of drug level in alveolar cell to plasma of lung transplant recipient invasive aspergillosis patient at 150 mg, iv single dose measured after 5 hrs post dose; details: human, alveolar cells / plasma
[12] = Drug level in alveolar cells of lung transplant recipient invasive aspergillosis patient at 150 mg, iv QD for 4 consecutive days measured after 24 hrs post last dose by HPLC; assay type: ADME, organism-based, Pneumocyte; details: human, read-out: Drug uptake; outline: as §1
[13] = Cmax in lung transplant recipient invasive aspergillosis patient plasma at 150 mg, iv QD for 4 consecutive days by HPLC; assay type: ADME, organism-based; design: dose 150 mg, route intravenous; details: human; outline: as §3
[14] = Ratio of drug level in alveolar cell to plasma of lung transplant recipient invasive aspergillosis patient at 150 mg, iv QD for 4 consecutive days measured after 8 hrs post last dose; assay type: ADME, organism-based, Pneumocyte; details: human, alveolar cells / plasma
[15] = Drug level in lung transplant recipient invasive aspergillosis patient plasma at 150 mg, iv QD for 4 consecutive days measured after 8 hrs post last dose by HPLC; assay type: ADME, organism-based; details: human, read-out: Drug uptake; outline: as §1
[16] = Drug level in lung transplant recipient invasive aspergillosis patient plasma at 150 mg, iv QD for 4 consecutive days measured after 3 hrs post last dose by HPLC; assay type: ADME, organism-based; details: human, read-out: Drug uptake; outline: as §1
Homo sapiens [17] = test: Hepatotoxicity in lung transplant recipient invasive aspergillosis patient assessed as serum creatinine level at 150 mg, iv QD for 4 consecutive days measured post last dose; assay type: toxicity, organism-based; details: in vivo; outline: as §2
[18] = Ratio of AUC (0 to 24 hrs) in lung transplant recipient invasive aspergillosis patient plasma to MIC90 for Aspergillus fumigatus; assay type: functional
[19] = Cmax in epithelial lining fluid of lung transplant recipient invasive aspergillosis patient at 150 mg, iv QD for 4 consecutive days by HPLC; assay type: ADME, organism-based; design: dose 150 mg, route intravenous; details: human; outline: as §3
[20] = Ratio of total Cmax to MIC90 in lung transplant recipient invasive aspergillosis patient infected with Aspergillus fumigatus; assay type: functional
[21] = Ratio of drug level in epithelial lining fluid to plasma in lung transplant recipient invasive aspergillosis patient at 150 mg, iv QD for 4 consecutive days measured after 18 hrs post last dose; assay type: ADME, organism-based; details: human
[22] = Drug level in epithelial lining fluid of lung transplant recipient invasive aspergillosis patient at 150 mg, iv QD for 4 consecutive days measured after 5 hrs post last dose by HPLC; assay type: ADME, organism-based; details: human, read-out: Drug uptake; outline: as §1
[23] = Drug level in epithelial lining fluid of lung transplant recipient invasive aspergillosis patient at 150 mg, iv QD for 4 consecutive days measured after 24 hrs post last dose by HPLC; assay type: ADME, organism-based; details: human, read-out: Drug uptake; outline: as §1
[24] = AUC (0 to 24 hrs) in epithelial lining fluid of lung transplant recipient invasive aspergillosis patient plasma at 150 mg, iv administered as single dose; assay type: ADME, organism-based; design: time < 24 hr, dose 150 mg, route intravenous; details: human; outline: as §4
[25] = Drug level in lung transplant recipient invasive aspergillosis patient plasma at 150 mg, iv QD for 4 consecutive days measured after 5 hrs post last dose by HPLC; assay type: ADME, organism-based; details: human, read-out: Drug uptake; outline: as §1
[26] = Drug level in epithelial lining fluid of lung transplant recipient invasive aspergillosis patient at 150 mg, iv QD for 4 consecutive days measured after 3 hrs post last dose by HPLC; assay type: ADME, organism-based; details: human, read-out: Drug uptake; outline: as §1

CCCCCOc1ccc(-c2cc(-c3ccc(C(=O)N[C@H]4C[C@@H](O)[C@@H](O)NC(=O)[C@@H]5[C@@H](O)[C@@H](C)CN5C(=O)[C@H]([C@H](O)CC(N)=O)NC(=O)[C@H]([C@H](O)[C@@H](O)c5ccc(O)c(OS(=O)(=O)O)c5)NC(=O)[C@@H]5C[C@@H](O)CN5C(=O)[C@H]([C@@H](C)O)NC4=O)cc3)no2)cc1 [MICAFUNGIN] (X1-[Orn(4R-OH,5R-OH)]T[Hyp][hTyr(3S-OH,4S-OH,3'-OSO3H)][Gln(3R-OH)][Pro(3S-OH,4S-Me)]; lactam 1-C)
concentration at 3 h [1]: 7170 ng/mL | Activity (Homo sapiens [2]): 28.6 IU/L | Activity (Homo sapiens [3]): 41.6 IU/L | Tmax [4]: 24.2 h | Kp at 24 h [5]: 6.22 | Ratio [6]: 923.1 | concentration at 8 h [7]: 4860 ng/mL | Ratio [8]: 88.5 | Ratio [9]: 1115 | AUC(0-t) at 24 h [10]: 79200 ng·h/mL | Kp at 5 h [11]: 0.61 | concentration at 24 h [12]: 9990 ng/mL | Cmax [13]: 4930 ng/mL | Kp at 8 h [14]: 1.23 | concentration at 8 h [15]: 3930 ng/mL | concentration at 3 h [16]: 4930 ng/mL | Activity (Homo sapiens [17]): 1.11 mg/dL | Ratio [18]: 5077 | Cmax [19]: 1380 ng/mL | Ratio [20]: 316 | Kp at 18 h [21]: 0.04 | concentration at 5 h [22]: 690 ng/mL | concentration at 24 h [23]: 1380 ng/mL | AUC(0-t) at 24 h [24]: 14400 ng·h/mL | concentration at 5 h [25]: 5380 ng/mL | concentration at 3 h [26]: 40 ng/mL
